{
  "source": "ChEMBL document CHEMBL1649261",
  "about": "“Pharmacodynamic profile of tigecycline against methicillin-resistant Staphylococcus aureus in an experimental pneumonia model” (Antimicrob Agents Chemother, 2009)",
  "test_system": "Staphylococcus aureus",
  "experiment": "Antibacterial activity against hospital-acquired methicillin-resistant Staphylococcus aureus 56 by microdilution method",
  "assay_type": "functional",
  "summary_of_the_method": "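Tigecycline MIC measured in triplicate by broth microdilution following CLSI guidelines. Isolates were stored at −80°C in skim milk and subcultured twice on blood agar before testing.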",
  "data": [
    {"smiles": "CC(=O)NC[C@H]1CN(c2ccc(N3CCOCC3)c(F)c2)C(=O)O1", "note": "[LINEZOLID]", "values": [
      {"measurement": "MIC", "result": 8, "unit": "µg/mL"}
    ]}
  ]
}
